Where two headings read alike, the source gives them in different places. One block for each compound: values may come before it.
What was measured:
[1] = system: NCI-H460 (human large cell lung cancer cells); assay: MTT antiproliferative assay, NCI-H460; format: cell-based; settings: read-out: IC50 NCI-H460
How it was run: (§1)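 MTT assay on HepG2, SK-OV-3, NCI-H460, BEL-7404 and normal HL-7702 cells, with 5-fluorouracil and cisplatin run alongside as positive controls.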

[2] = system: HL-7702 (human liver normal cells); assay: MTT cytotoxicity assay, HL-7702 normal cells; format: cell-based; settings: L02, 48 h, read-out: IC50 HL-7702
How it was run: as §1

[3] = system: SK-OV-3 (human ovarian cancer cells); assay: MTT antiproliferative assay, SK-OV-3; format: cell-based; settings: read-out: IC50 SKOV-3
How it was run: as §1

[4] = system: HepG2 (human liver cancer cells); assay: MTT antiproliferative assay, HepG2; format: cell-based; settings: read-out: IC50 HepG2
How it was run: as §1

[5] = system: BEL-7404 (human liver cancer cells); assay: MTT antiproliferative assay, BEL-7404; format: cell-based; settings: read-out: IC50 BEL-7404, 48 h, mean ± SD of three experiments
How it was run: as §1

HepG2 xenograft = assay: In vivo antitumor activity, HepG2 xenograft model; design: species or system SPF BALB/c nude mice
How it was run: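 HepG2 xenografts in SPF BALB/c nude mice, randomised into vehicle, low-dose (10 mg kg−1), high-dose (20 mg kg−1) and paclitaxel (5 mg kg−1) groups. All were injected in 5% DMSO/saline (v/v). Tumours were measured twice weekly in two dimensions to give volume, mean ± SD, n = 6. The relative tumour increment rate (T/C, %) was taken at day 41.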

[6] = MTT, 48 h, mean ± SD of three experiments

- IC50 ([1]; Homo sapiens, NCI-H460, 48 h): 45.4 ± 0.94 µM
- IC50 ([3]; Homo sapiens, SK-OV-3, 48 h): 26.3 ± 0.57 µM
- IC50 ([4]; Homo sapiens, HepG2, 48 h): 32 ± 0.56 µM
SMILES: O=c1[nH]cc(F)c(=O)[nH]1 [5-FU, 5-fluorouracil]
- IC50 [2]: 58.7 ± 2.31 µM

SMILES: N.N.[Cl][Pt][Cl] [Cisplatin, cisplatin]
- IC50 [5]: 14.7 ± 0.66 µM
- IC50 [1, 6]: 20.4 ± 0.5 µM
- IC50 [3, 6]: 15.6 ± 1.7 µM
- IC50 [4, 6]: 10.1 ± 0.71 µM

SMILES: CC(=O)O[C@H]1C(=O)[C@@]2(C)[C@H]([C@H](OC(=O)c3ccccc3)[C@]3(O)C[C@H](OC(=O)[C@H](O)[C@@H](NC(=O)c4ccccc4)c4ccccc4)C(C)=C1C3(C)C)[C@]1(OC(C)=O)CO[C@@H]1C[C@@H]2O [Paclitaxel, paclitaxel]
- T/C value (relative tumor increment rate) (HepG2 xenograft; 5 mg kg^−1 dose): 19.0%
- effect on tumour volume in mice (HepG2 xenograft; 3a1 10 and 20 mg kg^−1, paclitaxel 5 mg kg^−1, compared with control): significantly inhibited the increase in the tumour volume
